# Experimental data: BindingDB's records for doi:10.1021/np5000704 (University of North Carolina At Greensboro, 2014)
# Positions of bridges follow the written chain, without caps; N, C: chain ends. Residues, ends and D or L forms follow the SMILES beside them.
# Target: T1, Accessory gene regulator protein A (Staphylococcus aureus, UniProt P0A0I7)
# T1 sequence (P0A0I7 whole entry): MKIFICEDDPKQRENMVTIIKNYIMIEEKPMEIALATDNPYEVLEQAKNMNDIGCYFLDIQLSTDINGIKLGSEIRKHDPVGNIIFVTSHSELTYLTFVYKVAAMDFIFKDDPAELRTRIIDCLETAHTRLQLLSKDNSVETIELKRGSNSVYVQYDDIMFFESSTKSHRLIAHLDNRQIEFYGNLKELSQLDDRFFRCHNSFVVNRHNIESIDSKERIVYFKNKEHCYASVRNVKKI
# Experiment: Inhibition of AGR quorum sensing system in methicillin-resistant Staphylococcus aureus AH2759 incubated for 15 hrs by P3-LUX reporter gene assay
# How it was run: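 S. aureus AH2759 (USA300 LAC, plasmid agr P3-luxABCDE) grown overnight in TSB with chloramphenicol 10 μg/mL, then diluted to a final 1:500. Compounds were added at 0.1–1000 μM final with 1% DMSO. Incubated at 37 °C with 250 rpm shaking. OD600 and luminescence were read hourly from 15 h. IC50 came from a weighted four-parameter logistic fit of OD-normalized luminescence; growth-delayed wells were excluded. AIP-2 (2–500 nM) was the control.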
row,Compound,IC50
1,O=C1c2cc(O)cc(O)c2C(=O)c2c(O)cc(CO)cc21,8.1 µM
2,C[C@H](O)Cc1cc(O)c2c(c1)C(=O)c1cc(O)cc(O)c1C2=O,8.9 µM
3,CC(=O)Cc1cc(O)c2c(c1)C(=O)c1cc(O)cc(O)c1C2=O,19.8 µM
4,C[C@@H](O)[C@@H](O)c1cc(O)c2c(c1)C(=O)c1cc(O)cc(O)c1C2=O,26.5 µM
5,CC(=O)C(O)c1cc(O)c2c(c1)C(=O)c1cc(O)cc(O)c1C2=O (stereo not given),30.1 µM
6,O=C(O)c1cc(O)c2c(c1)C(=O)c1cc(O)c(O)c(O)c1C2=O,120 µM
7,CC(C)C[C@@H]1NC(=O)[C@H](CO)NC(=O)[C@H](CO)NC(=O)[C@@H](NC(=O)[C@H](C)NC(=O)[C@H](CC(N)=O)NC(=O)[C@@H](NC(=O)CN)C(C)C)CSC(=O)[C@H](Cc2ccccc2)NC1=O (H-GVNACSSLF; thioester 5-C),0.012 µM
8,"Cc1cc(O)c2c(c1)C(=O)c1cc(O)cc(O)c1C2=O [1,3,8-trihydroxy-6-methylanthra-9,10-quinone]",17.1 µM
9,"O=C(O)c1cc(O)c2c(c1)C(=O)c1cc(O)c(Cl)c(O)c1C2=O [6-chloro-4,5,7-trihydroxy-9,10-dioxo-9,10-dihydroanthracene-2-carboxylic acid]",37.8 µM
10,O=C(O)c1cc(O)c2c(c1)C(=O)c1cc(O)cc(O)c1C2=O [MLS000876948],30.6 µM
